Results collected from several papers.
Each line is one published result; the experiments were not run side by side. In brackets after ≈: the same amount, converted by molar mass.

| SMILES | organism | assay | test system | conditions | quantity | value |
| --- | --- | --- | --- | --- | --- | --- |
| O=C1CC(N(OCc2ccccc2)C(=O)c2cc([N+](=O)[O-])cc(C(F)(F)F)c2)N1 (stereo not drawn) | Mycolicibacterium vaccae | microbial growth | – | – | MIC | 6.25 µM |
| OC(Cn1cncn1)(Cn1cncn1)c1ccc(F)cc1F | Kluyveromyces marxianus | microbial growth, broth dilution | – | 24 h | MIC90 | 1 µg/mL (≈ 3.27 µM) |
| C=CCON(C(=O)c1cc([N+](=O)[O-])cc(C(F)(F)F)c1)C1CC(=O)N1SC (stereo not drawn) | Mycolicibacterium vaccae | microbial growth | – | – | MIC | 6.25 µM |
| O=C(O)c1cn(C2CC2)c2cc(N3CCNCC3)c(F)cc2c1=O | Mycolicibacterium vaccae | microbial growth | 10670 | 1000 µg/mL | inhibition zone | 21 mm |
| Nc1nc(-c2ccccc2)nc2[nH]nc(Nc3ccc(C(F)(F)F)cc3)c12 | Enterovirus | cytopathic effect | HeLa | – | IC50 | 4590 nM |
| CC1(C)S[C@@H]2[C@H](NC(=O)[C@H](N)c3ccccc3)C(=O)N2[C@H]1C(=O)O | Limosilactobacillus reuteri | microbial growth, broth dilution | ATCC23272 | – | MIC | 1 µg/mL |
| Cc1cc(CCCOc2c(C)cc(-c3noc(C(F)(F)F)n3)cc2C)on1 | Enterovirus | cytopathic effect, inhibitor | HeLa | – | IC50 | 50 nM |
| CCCCCCCCCCCC(=O)Oc1c(C)c(O)c(C(=O)/C=C/c2ccccc2)c(OC)c1C | Pseudomonas aeruginosa | microbial killing, broth dilution | ATCC27853 | – | MBC | > 5000 µg/mL |
| O=C(Nc1ccccc1-c1ccc(F)c(F)c1)c1nccnc1C(F)(F)F | Mycosphaerella arachidis | microbial growth | – | – | EC50 | 0.12 µg/mL (≈ 0.316 µM) |
